Among the data in ChEMBL document CHEMBL1133606, “2-Carbomethoxy-3-aryl-8-bicyclo[3.2.1]octanes: potent non-nitrogen inhibitors of monoamine transporters” (J Med Chem, 2000) are Selectivity and IC50 values, retold here.

What is called IC50 is the concentration that inhibits the measured activity by half.

Test [1] has as its target Monoamine transporters; serotonin & dopamine (UniProt P31645+Q01959). Briefly: Selectivity, ratio of binding to serotonin transporter (SERT) and dopamine transporter (DAT). As to conditions: Cercopithecidae; call rule not given here. Type of test: protein assay. A digest of the protocol:
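Ratio computed as IC50 at SERT ([3H]citalopram binding) divided by IC50 at DAT ([3H]WIN 35,428 binding), both measured in caudate-putamen membranes.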

In test [2] the target is Sodium-dependent serotonin transporter (Homo sapiens, UniProt P31645). Description: Inhibition of [3H]citalopram binding to the serotonin transporter in cynomolgus (macaca fascicularis) monkey caudate putamen. In kind it is tissue-based, Cercopithecidae. Conditions: target entry is the homologue from another species. A digest of the protocol:
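Caudate-putamen membranes at 4 mg original wet tissue/mL final, competition vs 1 nM [3H]citalopram in 50 mM Tris·HCl pH 7.4 with 100 mM NaCl, 7–14 drug concentrations, 2 h at 0–4 °C. Filtration on 0.1% polyethyleneimine-presoaked filters, scintillation counting with cpm converted to dpm. Nonspecific binding with 1 μM fluoxetine. IC50 by EBDA, mean of triplicate experiments.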

Sequence of Sodium-dependent serotonin transporter (P31645 whole entry): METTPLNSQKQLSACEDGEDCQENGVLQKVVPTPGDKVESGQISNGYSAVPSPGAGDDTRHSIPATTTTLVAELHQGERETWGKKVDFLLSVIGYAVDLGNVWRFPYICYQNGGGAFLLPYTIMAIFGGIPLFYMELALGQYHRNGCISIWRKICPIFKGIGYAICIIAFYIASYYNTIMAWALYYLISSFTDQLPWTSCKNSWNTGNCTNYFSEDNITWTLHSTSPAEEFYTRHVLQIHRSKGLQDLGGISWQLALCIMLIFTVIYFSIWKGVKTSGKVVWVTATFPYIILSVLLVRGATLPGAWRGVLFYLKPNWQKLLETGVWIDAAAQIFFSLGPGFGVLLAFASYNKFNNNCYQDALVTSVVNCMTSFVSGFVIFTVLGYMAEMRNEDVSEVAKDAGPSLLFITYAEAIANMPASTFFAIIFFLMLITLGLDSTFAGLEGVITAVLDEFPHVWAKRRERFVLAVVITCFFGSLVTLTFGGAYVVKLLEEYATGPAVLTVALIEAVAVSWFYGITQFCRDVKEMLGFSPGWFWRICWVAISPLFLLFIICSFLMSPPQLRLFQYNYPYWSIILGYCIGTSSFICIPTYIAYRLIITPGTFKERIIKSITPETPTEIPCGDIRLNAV
Sequence of Monoamine transporters; serotonin & dopamine (P31645 whole entry, looked up): as the sequence (P31645 whole entry) above
Sequence of Monoamine transporters; serotonin & dopamine (Q01959 whole entry, looked up): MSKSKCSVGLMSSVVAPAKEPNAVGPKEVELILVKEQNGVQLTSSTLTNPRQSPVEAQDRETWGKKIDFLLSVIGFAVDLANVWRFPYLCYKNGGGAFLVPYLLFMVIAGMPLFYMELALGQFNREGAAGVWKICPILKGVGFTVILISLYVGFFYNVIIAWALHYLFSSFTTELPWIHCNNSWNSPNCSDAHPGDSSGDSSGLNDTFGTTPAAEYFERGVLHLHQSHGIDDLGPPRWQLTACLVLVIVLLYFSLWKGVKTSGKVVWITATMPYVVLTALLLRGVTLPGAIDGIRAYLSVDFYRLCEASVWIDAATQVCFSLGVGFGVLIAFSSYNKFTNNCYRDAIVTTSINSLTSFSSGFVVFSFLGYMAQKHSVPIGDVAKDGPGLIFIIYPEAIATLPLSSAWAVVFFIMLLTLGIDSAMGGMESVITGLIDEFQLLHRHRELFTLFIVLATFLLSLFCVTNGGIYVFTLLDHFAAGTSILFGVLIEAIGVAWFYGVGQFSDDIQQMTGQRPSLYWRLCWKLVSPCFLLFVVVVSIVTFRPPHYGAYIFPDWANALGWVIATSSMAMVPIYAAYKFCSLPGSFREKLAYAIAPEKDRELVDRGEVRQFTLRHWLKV

`COC(=O)C1C(c2ccc(Cl)c(Cl)c2)CC2CCC1N2C` (stereo in doubt; 14a): the Selectivity in test [1] is 68.
With `COC(=O)c1ccccc1-c1ccc2ccccc2c1`, the Selectivity in test [1] was determined as 69. In addition, the IC50 in test [2] is 10000 nM.
For the molecule `COC(=O)C1=C(c2ccc(Cl)c(Cl)c2)CC2CCC1C2` (stereo unspecified), the Selectivity in test [1] was 726.
`COC(=O)C1=C(c2ccccc2)CC2CCC1C2` (stereo unspecified): the IC50 in test [2] (read-out: IC50) is more than 10000 nM.
As to `COC(=O)c1ccccc1-c1ccc(F)cc1`, in test [1], the Selectivity worked out at 2. The half-inhibitory concentration (IC50) in test [2] (read-out: IC50) was found to be 33000 nM.
In test [2], `COC(=O)[C@H]1C2CCC(C2)C[C@@H]1c1ccc2ccccc2c1` (stereo in doubt; 9b) [listing 1 of 2 here] showed an IC50 of 64 nM.
Turning to `COC(=O)[C@@H]1C2CCC(C2)C[C@@H]1c1ccc2ccccc2c1` (stereo partly specified), the Selectivity in test [1] is 2. This molecule also displayed an IC50 in test [2] of 60 nM.
Take `COC(=O)[C@H]1C2CCC(C2)C[C@@H]1c1ccc2ccccc2c1` (stereo in doubt; 9b) [listing 2 of 2 here]: in test [1], the Selectivity turned out to be 4.
For the molecule `COC(=O)C1=C(c2ccccc2)CC2CCC1N2C` (stereo unspecified), in test [2], the concentration for half-maximal inhibition (IC50) result is recorded as “Not Active”.
In the case of `COC(=O)C1C(c2ccc(Cl)c(Cl)c2)CC2CCC1N2C` (stereo in doubt; 12a) [listing 1 of 2 here], the Selectivity in test [1] stood at 2.
In the case of `COC(=O)c1ccccc1-c1ccc(Cl)cc1`, in test [1], the Selectivity worked out at 68. In addition, the IC50 in test [2] (read-out: IC50) was determined as 46000 nM.
In the case of `COC(=O)C1C(c2ccc3ccccc3c2)CC2CCC1N2C` (stereo unspecified), the Selectivity in test [1] came out at 4. Further, the IC50 in test [2] worked out at 2.19 nM.
On to `COC(=O)C1C2CCC(C2)CC1c1ccccc1` (stereo unspecified), for which the Selectivity in test [1] worked out at 25. Also, the 50% inhibitory concentration (IC50) in test [2] (read-out: IC50) was more than 20000 nM.
As for `COC(=O)C1=C(c2ccc(Cl)c(Cl)c2)CC2CCC1N2C` (stereo unspecified), in test [1], the Selectivity stood at 723.
As for `COC(=O)[C@H]1C2CCC(C2)C[C@@H]1c1ccc(Cl)c(Cl)c1` (stereo in doubt; 7a) [listing 1 of 2 here], the Selectivity in test [1] was 3.
As to `COC(=O)C1=C(c2ccc(F)cc2)CC2CCC1N2C` (stereo unspecified), the Selectivity in test [1] was found to be 20. Further, the 50% inhibitory concentration (IC50) in test [2] (read-out: IC50) is 7990 nM.
On to `COC(=O)c1ccccc1C(=O)OC` [DIMETHYL PHTHALATE], for which the half-maximal inhibitory concentration (IC50) in test [2] (read-out: IC50) was more than 100000 nM.
For the molecule `COC(=O)C1=C(c2ccc3ccccc3c2)CC2CCC1N2C` (stereo unspecified), in test [1], the Selectivity turned out to be 38. Besides, the IC50 in test [2] (read-out: IC50) turned out to be 109 nM.
Turning to `COC(=O)[C@@H]1C2CCC(C2)CC1c1ccc2ccccc2c1` (stereo partly specified), the Selectivity in test [1] was 4. In test [2], this molecule returned a half-inhibitory concentration (IC50) of 106 nM.
On to `COC(=O)C1C(c2ccc(Cl)c(Cl)c2)CC2CCC1N2C` (stereo in doubt; 13a) [listing 1 of 2 here], for which the Selectivity in test [1] worked out at 179.
Consider `COC(=O)[C@H]1C2CCC(C2)C[C@@H]1c1ccc2ccccc2c1` (stereo in doubt; 8b) [listing 1 of 2 here], for which the Selectivity in test [1] stood at 67.
Turning to `COC(=O)c1ccccc1-c1ccccc1`, the half-maximal inhibitory concentration (IC50) in test [2] (read-out: IC50) is more than 70000 nM.
For the molecule `COC(=O)[C@H]1C2CCC(C2)C[C@@H]1c1ccc(Cl)c(Cl)c1` (stereo in doubt; 7a) [listing 2 of 2 here], in test [2], the IC50 stood at 33 nM.
In the case of `COC(=O)[C@H]1C2CCC(C2)C[C@@H]1c1ccc(Cl)c(Cl)c1` (stereo in doubt; 9a) [listing 1 of 2 here], in test [1], the Selectivity was 14.
For `COC(=O)[C@H]1[C@@H](c2ccc(F)cc2)C[C@H]2CC[C@H]1N2C` (stereo in doubt; 13c), the half-inhibitory concentration (IC50) in test [2] came out at 12200 nM.
Turning to `COC(=O)C1=C(c2ccc3ccccc3c2)CC2CCC1C2` (stereo unspecified), the Selectivity in test [1] turned out to be 119. The same molecule had a half-inhibitory concentration (IC50) in test [2] of 1310 nM.
With `COC(=O)C1=C(c2ccc(F)cc2)CC2CCC1C2` (stereo unspecified), in test [1], the Selectivity is 91. The molecule further came in with a half-inhibitory concentration (IC50) in test [2] of 35400 nM.
`COC(=O)[C@H]1C2CCC(C2)C[C@@H]1c1ccc2ccccc2c1` (stereo in doubt; 8b) [listing 2 of 2 here]: the IC50 in test [2] amounted to 807 nM.
Regarding `COC(=O)[C@@H]1C2CCC(C2)C[C@@H]1c1ccc(Cl)c(Cl)c1` (stereo partly specified), the Selectivity in test [1] worked out at 46. Moreover, the half-maximal inhibitory concentration (IC50) in test [2] came out at 650 nM.
For the molecule `COC(=O)[C@H]1C(c2ccc3ccccc3c2)CC2CCC1N2C` (stereo partly specified), the Selectivity in test [1] is 10. The molecule also registered a half-inhibitory concentration (IC50) in test [2] of 5.95 nM.
With `COC(=O)C1C(c2ccc(Cl)c(Cl)c2)CC2CCC1N2C` (stereo in doubt; 12a) [listing 2 of 2 here], the 50% inhibitory concentration (IC50) in test [2] stood at 2 nM.
As for `COC(=O)[C@H]1C2CCC(C2)C[C@@H]1c1ccc(Cl)c(Cl)c1` (stereo in doubt; 9a) [listing 2 of 2 here], the concentration for half-maximal inhibition (IC50) in test [2] amounted to 180 nM.
`COC(=O)C1C(c2ccc(Cl)c(Cl)c2)CC2CCC1N2C` (stereo in doubt; 13a) [listing 2 of 2 here]: the IC50 in test [2] came to 358 nM.
